In brackets after ≈: the same amount, converted by molar mass. Activity calls are given as the source filed them. The rule behind the calls is not given here.
Tests used:
Bacillus subtilis [1] = experiment: Antibacterial activity against Bacillus subtilis NBRC 3134 after 18 hrs by broth microdilution method; format: functional; conditions: NBRC 3134, 18 h
Procedure, shortened: (§1)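 Broth microdilution run to CLSI standard methods. MIC taken as the lowest concentration inhibiting growth. Ampicillin and chloramphenicol served as positive controls. Compounds were tested up to 128 µg/mL.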

HL-60 [2] = experiment: Cytotoxicity against human HL60 cells assessed as reduction in cell viability incubated for 48 hrs by WST8 dye based assay; format: functional; conditions: HL-60, 48 h
Procedure, shortened: (§2)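 Suspension leukemia lines (HL-60 promyelocytic, Jurkat T-ALL) exposed to a range of concentrations for 48 h. Viability read by WST-8. IC50 is the concentration giving 50% loss of viability, mean ± SD of triplicates. SN-38 served as positive control.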

Bacillus subtilis [3] = experiment: Bactericidal activity against Bacillus subtilis NBRC 3134 incubated for 18 hrs followed by inoculums transfer to MHA plate and further incubated for 24 hrs; format: functional
Procedure, shortened: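 MBC determined per CLSI methods following broth microdilution MIC testing. Ampicillin and chloramphenicol served as positive controls.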

HeLa = experiment: Cytotoxicity against human HeLa cells assessed as reduction in cell viability incubated for 48 hrs by WST8 dye based assay; format: functional
Procedure, shortened: (§3)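 Adherent human cancer lines (A549 lung, HCT116 colon, HeLa cervix, TE8 esophageal squamous) exposed to a range of concentrations for 48 h. Viability read by WST-8. IC50 taken as 50% inhibition of viability, mean ± SD of triplicate experiments. SN-38 served as positive control. Tested up to 100 μM.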

HCT-116 = experiment: Cytotoxicity against human HCT116 cells assessed as reduction in cell viability incubated for 48 hrs by WST8 dye based assay; format: functional; conditions: HCT-116, 48 h; procedure, shortened: as §3
HEK293 = experiment: Cytotoxicity against human HEK293 cells assessed as reduction in cell viability incubated for 48 hrs by WST8 dye based assay; conditions: HEK293, 48 h
Procedure, shortened: (§4)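 Adherent non-cancer cells (HEK293, Ad5-transformed embryonic kidney; MRC-5, normal diploid fibroblast) treated with graded concentrations for 48 h. WST-8 viability read-out. IC50 reported as mean ± SD of triplicate experiments. SN-38 served as positive control. Tested up to 50 μM.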

A549 = experiment: Cytotoxicity against human A549 cells assessed as reduction in cell viability incubated for 48 hrs by WST8 dye based assay; format: functional; conditions: A549, 48 h; procedure, shortened: as §3
MRC5 = experiment: Cytotoxicity against human MRC5 cells assessed as reduction in cell viability incubated for 48 hrs by WST8 dye based assay; conditions: MRC5, 48 h; procedure, shortened: as §4
Jurkat = experiment: Cytotoxicity against human Jurkat cells assessed as reduction in cell viability incubated for 48 hrs by WST8 dye based assay; format: functional; procedure, shortened: as §2
Escherichia coli = experiment: Antibacterial activity against Escherichia coli NBRC 3301 after 17 hrs by broth microdilution method; format: functional; conditions: NBRC 3301, 17 h; procedure, shortened: as §1
TE-8 = experiment: Cytotoxicity against human TE8 cells assessed as reduction in cell viability incubated for 48 hrs by WST8 dye based assay; format: functional; conditions: TE-8, 48 h; procedure, shortened: as §3
HL-60 [4] = experiment: Induction of cell death in human HL60 cells assessed as reduction in cell viability at 2 uM incubated for 6 hrs after pre-treatment with caspase inhibitor Z-Asp-CH2-DCB for 1 hr by WST8 dye based assay; format: functional
HL-60 [5] = experiment: Induction of DNA fragmentation in human HL60 cells at 0.5 to 5 uM after 6 hrs by […] staining-based agarose gel electrophoresis; format: functional, cell-based

| Compound | MIC (Bacillus subtilis [1]) [µg/mL] | IC50 (HL-60 [2]) [µM] | MBC (Bacillus subtilis [3]) [µg/mL] | IC50 (HeLa) [µM] | IC50 (HCT-116) [µM] | IC50 (HEK293) [µM] | IC50 (A549) [µM] | IC50 (MRC5) [µM] | IC50 (Jurkat) [µM] | MIC (Escherichia coli) [µg/mL] | IC50 (TE-8) [µM] | Activity (HL-60 [4]) | Activity (HL-60 [5]) |
| --- | --- | --- | --- | --- | --- | --- | --- | --- | --- | --- | --- | --- | --- |
| CC1=CC(=O)[C@]2(O[C@@H]2C(=O)CC(C)C)C(=O)N1 | 8 (≈ 33.7 µM) | 1.7 | 8 (≈ 33.7 µM) |  |  |  |  |  |  |  |  |  |  |
| CC1=CC(=O)[C@@]2(O[C@H]2C(=O)CC(C)C)C(=O)N1 | 8 (≈ 33.7 µM) | 1.6 | 8 (≈ 33.7 µM) |  |  |  |  |  |  |  |  |  |  |
| CC(C)CC(=O)[C@@H]1O[C@@]12C(=O)C=C(Cc1ccccc1)NC2=O (racemic) | 128 (≈ 408 µM) | 37.3 | 128 (≈ 408 µM) | > 100 | > 100 | > 50 | > 100 | > 50 | > 50 | > 128 | > 100 |  |  |
| CC(C)C[C@]1(O)NC(=O)[C@]2(OC(Cc3ccccc3)=CC2=O)[C@H]1O (racemic) | > 128 | 28 | > 128 | > 100 | > 100 | > 50 | > 100 | > 50 | > 50 | > 128 | > 100 |  |  |
| CC1=CC(=O)[C@]2(O1)C(=O)N[C@@](O)(CC(C)C)[C@@H]2O (racemic) | > 128 | > 50 | > 128 | > 100 | > 100 | > 50 | > 100 | > 50 | > 50 | > 128 | > 100 |  |  |
| CC(C)CC(=O)C1Oc2cc(Cc3ccccc3)[nH]c(=O)c2O1 (racemic) | > 128 | > 50 | > 128 | > 100 | > 100 | > 50 | > 100 | > 50 | > 50 | > 128 | > 100 |  |  |
| CC(C)C[C@@]12NC(=O)[C@]3(O)C(=O)C[C@@](C)(O[C@@H]31)O2 (racemic) | > 128 | 37.7 | > 128 | > 100 | > 100 | > 50 | > 100 | > 50 | > 50 | > 128 | > 100 |  |  |
| Cc1cc2c(c(=O)[nH]1)OC(C(=O)CC(C)C)O2 (racemic) | > 128 | 19.9 | > 128 | > 100 | > 100 | > 50 | > 100 | > 50 | > 50 | > 128 | > 100 |  |  |
| CC1=CC(=O)C2(OC2C(=O)CC(C)C)C(=O)N1 (racemic) | 8 (≈ 33.7 µM) | 1.8 | 8 (≈ 33.7 µM) | 40.5 | 30.4 | 35.9 | 32.1 | 33.2 | 8 | > 128 | 21.6 | Active | inactive |
| CCc1c2c(nc3ccc(O)cc13)-c1cc3c(c(=O)n1C2)COC(=O)[C@]3(O)CC [7-ETHYL-10-HYDROXYCAMPTOTHECIN] |  | 2.4 |  | 13.1 | < 1 | < 1 | 6.6 | 15.3 | < 1 |  | < 1 |  |  |
| CC1(C)S[C@@H]2[C@H](NC(=O)[C@H](N)c3ccccc3)C(=O)N2[C@H]1C(=O)O [AMPICILLIN] | < 0.5 |  | < 0.5 |  |  |  |  |  |  | 4 (≈ 11.4 µM) |  |  |  |
| O=C(N[C@H](CO)[C@H](O)c1ccc([N+](=O)[O-])cc1)C(Cl)Cl [CHLORAMPHENICOL] | 4 (≈ 12.4 µM) |  | 64 (≈ 198 µM) |  |  |  |  |  |  |  |  |  |  |

Reference: ChEMBL document CHEMBL4390685, “Synthesis, antibacterial and cytotoxic evaluation of flavipucine and its derivatives” (Bioorg Med Chem Lett, 2019)
